Measured values published in PMC3041652 (Arteriosclerosis, thrombosis, and vascular biology, 2011).

Experiments:
[1] = tested on: elastinolytic activity in brachiocephalic atherosclerotic lesions; experiment: Elastinolytic in situ zymography of brachiocephalic artery lesions; format: biochemical, mouse
How it was run: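 Brachiocephalic lesion sections came from apoE-knockout mice fed a high-fat diet for 12 weeks. They were incubated with a fluorescently quenched elastin substrate in incubation buffer alone or with added 100 nmol/L test compound, 20 mmol/L EDTA or 1 μmol/L reference MMP inhibitor. Elastinolytic activity was read as green fluorescence.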

[2] = tested on: rabbit granuloma foam-cell macrophages; experiment: In vitro serum starvation-induced apoptosis of foam-cell macrophages; format: cell-based
[3] = Body weight and plasma lipids after 4 weeks of infusion; format: in vivo, apoE-knockout mice; conditions: 4.6 mg/kg per day for 4 weeks
[4] = tested on: monocyte/macrophage invasion; experiment: In vivo subcutaneous sponge monocyte/macrophage invasion assay; design: species or system C57Bl/6;Sv129 mice
How it was run: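 Male C57Bl/6;Sv129 mice carrying multiple subcutaneous sponges were infused by osmotic minipump with test compound (n=7) or PBS (n=7). Sponges were retrieved and either used to isolate monocytes/macrophages or formalin-fixed for histology of proliferation and apoptosis.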

[5] = tested on: mouse smooth muscle cells; experiment: FasL-induced apoptosis of smooth muscle cells; format: cell-based; conditions: untreated cells 78±29; unchanged
[6] = Plasma concentration of inhibitor after osmotic minipump infusion; format: in vivo, apoE-knockout mice
How it was run: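 ApoE-knockout mice on a high-fat diet (n=6) received test compound at 4.6 mg/kg body weight per day by osmotic minipump. MMP inhibitory activity in plasma was measured with a fluorogenic substrate, and inhibitor concentration was derived from a calibration inhibition curve. Intact compound in plasma extracts was confirmed by micro-HPLC coupled to mass spectrometry.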

other MMPs [7] = tested on: other MMPs
mouse MMP-12 = mouse MMP-12 (Mus musculus, UniProt P34960); experiment: Inhibition of mouse MMP-12; format: biochemical
[8] = tested on: apoE-knockout mice atherosclerotic plaques; format: in vivo, mouse
How it was run: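 ApoE-null mice (71% C57BL/6, 29% 129 background), both sexes, fed a high-fat diet for 8 weeks. They then received subcutaneous interscapular osmotic minipumps of test compound at 4.6 mg/kg body weight per day in sterile PBS (n=23) or PBS alone (n=27), with the diet continued 4 weeks. Brachiocephalic artery, proximal aorta, descending aorta and heart were analysed histologically. Apoptosis and calcification were scored by immunohistochemistry; calcification area was normalised to lesion area; mean±SEM.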

N-cadherin = N-cadherin Western blotting in macrophages treated with active MMP-12; format: cell-based
[9] = tested on: mouse monocyte-derived macrophages; experiment: In vitro proliferation of monocyte-derived macrophages; format: cell-based; conditions: 100 nmol/L
other MMPs [10] = conditions: cited from earlier work
human MMP-12 = conditions: read-out: Ki against human MMP-12; cited from earlier work
[11] = tested on: mouse monocyte-derived macrophages; experiment: In vitro serum starvation-induced apoptosis of macrophages; format: cell-based
[12] = compared with active MMP-12 alone, 100 nmol/L

Chain of mouse MMP-12 (P34960 110-473): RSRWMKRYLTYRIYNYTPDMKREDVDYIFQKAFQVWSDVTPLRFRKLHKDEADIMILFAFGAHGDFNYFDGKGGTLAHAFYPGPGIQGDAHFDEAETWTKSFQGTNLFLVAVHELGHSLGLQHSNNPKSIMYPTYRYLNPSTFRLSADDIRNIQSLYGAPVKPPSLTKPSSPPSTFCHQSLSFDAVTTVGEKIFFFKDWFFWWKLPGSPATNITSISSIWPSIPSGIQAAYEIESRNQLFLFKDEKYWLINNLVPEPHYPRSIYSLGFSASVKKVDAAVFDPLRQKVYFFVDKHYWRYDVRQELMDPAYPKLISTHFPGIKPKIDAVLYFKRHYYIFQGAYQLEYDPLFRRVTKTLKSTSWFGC

Compound: CNC(=O)[C@H](Cc1ccccc1)NC(=O)[C@H](CC(C)C)[C@H](CSc1cccs1)C(=O)NO [BB94, reference compound]
- reduction of elastinolytic activity ([1]; 1 μmol/L): 95±4%

Compound: O=C(O)CN(CCN(CC(=O)O)CC(=O)O)CC(=O)O [EDTA, reference compound]
- reduction of elastinolytic activity ([1]; 20 mmol/L): 94±5%

Compound: NC(=O)[C@H](CCC(=O)O)NC(=O)[C@H](CCC(=O)O)NC(=O)[C@H](Cc1cc(-c2ccc(-c3cccc(Cl)c3)cc2)no1)CP(=O)(O)c1ccc(Br)cc1 [RXP470.1]
- inhibition of apoptosis [2, 12]: 91%
- apoptotic rate relative to control cells ([2]; no added MMP-12): significantly reduced
- tolerability [3]: well tolerated
- body weight ([3]; control 35.7±1.2 g): 36.2 ± 0.9 g
- proliferative rate of sponge macrophages ([4]; control 4.0±1.1%): 5.6±1.6%
- apoptotic cells in sponges ([4]; mouse, in vivo): no apoptotic cells were detected
- reduction of invasive capacity of monocyte/macrophages ([4]; vs controls, P<0.01): 48%
- rate of FasL-induced apoptosis [5]: 70±29 ×10^4 ALU
- form observed in plasma of infused mice (mass spectroscopy fingerprint analysis) [6]: intact form
- in vitro selectivity for MMP-12 over other MMPs (other MMPs [7]): greater than 100 fold
- Ki (mouse MMP-12): 4 nM
- reduction of elastinolytic activity ([1]; 100 nmol/L, P<0.05): 74%
- elastinolytic activity, fluorescence of total plaque area ([1]; 100 nmol/L, incubation buffer alone 4.1±0.5%): 1.1±0.3%
- reduction of atherosclerotic plaque cross-sectional area ([8]; at 4 different vascular sites, male and female mice, Western diet): approximately 50%
- frequency of intraplaque macrophage apoptosis ([8]; baseline 15.3±3.0%): 18.1±5.8%
- reduction in apoptotic frequency, cleaved PARP-1 immunohistochemistry ([8]; brachiocephalic artery plaques): 57%
- reduction in apoptotic frequency, pyknotic/fragmented nuclei ([8]; brachiocephalic artery plaques): 43%
- reduction of the number of ISEL-positive macrophages ([8]; brachiocephalic artery plaques, P<0.05): 42%
- increase of smooth muscle cell:macrophage ratio ([8]; brachiocephalic artery, P<0.05): 33%
- smooth muscle cells as a proportion of all plaque cells ([8]; brachiocephalic artery, control 31±3%, P<0.05): 41±3%
- percentage of macrophages of plaque cells ([8]; brachiocephalic artery, control 42±1%, P<0.01): 36±2%
- area of calcification normalized to lesion area ([8]; control 5.9±2.2%): 0.8±0.6%
- percentage of proliferating macrophages in brachiocephalic plaques, Ki67 ([8]; control 14.8±3.1%): 13.6±2.2%
- necrotic core size, percentage of total plaque area ([8]; control 24±2%): 13±3%
- number of lesions showing elastin fragmentation ([8]; control 37%, P<0.05): 8%
- increase in collagen content of lesions ([8]; did not reach statistical significance): 26%
- minimum cap thickness ([8]; no inhibitor 8.7±1.0, baseline 10.2±1.5): 16.4±2.2 μm
- lesion size, brachiocephalic artery ([8]; treated mice, at commencement of drug administration 147±32): 153±31 ×10^3 μm^2
- total elastin content of plaques ([8]; vs control): no difference
- endothelial coverage over plaques ([8]; vs control mice): no differences
- expression of vascular cell adhesion molecule-1 and MCP-1 and -2 ([8]; vs control mice): no difference
- reduction in the number of mice with any detectable atherosclerotic lesion, thoracic aorta ([8]; vs controls): 70%
- reduction in the number of plaques containing buried fibrous layers ([8]; vs controls): 65%
- reduction of plaque cross-sectional area, brachiocephalic artery ([8]; vs controls after 12 weeks of high-fat feeding, P<0.05): 44%
- decrease in the area of calcification normalized to lesion area ([8]; vs controls, P<0.01): 86%
- reduction in lesion necrotic core size ([8]; vs controls, P<0.05): 46%
- reduction in plaque area, aortic sinus ([8]; vs controls, P<0.05): 37%
- reduction in plaque area, proximal aorta ([8]; vs controls, P<0.05): 61%
- reduction in plaque size, thoracic aorta ([8]; vs controls, P<0.05): 88%
- reduction in the incidence of calcification in lesions ([8]; vs controls, P<0.05): 72%
- effect on reduction of full-length N-cadherin expression by active MMP-12 (N-cadherin; coincubation with active MMP-12): reversed
- formation of the cleaved fragment of N-cadherin (N-cadherin; in the presence of active MMP-12): negated
- macrophage proliferation ([9]; absence of added active MMP-12, control 36±5%): 46±13%
- macrophage proliferation ([9]; presence of added active MMP-12, MMP-12 alone 46±2%): 39±12%
- less potent against other MMPs than against human MMP-12 (other MMPs [10]): 2 to 4 orders of magnitude
- Ki (human MMP-12): 0.2 nM
- inhibition of apoptosis [11, 12]: 91%
- apoptotic rate relative to control cells ([11]; no added MMP-12): significantly reduced
